According to ChEMBL document CHEMBL3400019, “Pheophorbide-a conjugates with cancer-targeting moieties for targeted photodynamic cancer therapy” (Bioorg Med Chem, 2015):
Calls of active or inactive are those of the source. The calls are words filed in the database; no cut-off is given here. Residues, ends and D or L forms follow the SMILES beside them.

Experiments:
[1] = Cellular uptake in human U87MG cells overexpressing alphaVbeta3 at 2 uM after 1 hr by confocal microscopy; type: ADME, cell-based; settings: u-87mg atcc
Summary of the method: (§1)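 Cells plated on slide dishes overnight (A549 in DMEM, others in RPMI 1640, 10% FBS, 37 °C, 5% CO2); conjugate added to medium at 2 µM, incubated (time per line), washed three times with PBS, imaged by confocal microscopy; excitation 440 nm, emission 655–755 nm.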

A549 [2] = assay: Cellular uptake in alphaVbeta3-negative human A549 cells at 2 uM after 1 hr by confocal microscopy; type: ADME, cell-based; settings: a549, 1 h; summary of the method: as §1
U-87MG ATCC = assay: Phototoxicity against human U87MG cells overexpressing alphaVbeta3 at 0.1 to 2 uM incubated for 2 hrs followed by 1.25 J/cm'2 light irradiation from red light emitting diode for 24 hrs by MTT assay; type: functional, cell-based
Summary of the method: (§2)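 Cells seeded at 1 × 10^5 cells/mL overnight, PBS-washed, incubated 2 h in serum-free medium with photosensitizer (from 1 mM DMSO stock); medium removed, irradiated 1.25 J/cm2 red LED (613–645 nm). After 24 h, MTT (5 mg/mL stock) 3 h at 37 °C, formazan dissolved in 0.04 M HCl/isopropanol, OD 570 nm; background-subtracted, % of control; mean ± SD, three experiments.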

A549 [3] = assay: Phototoxicity against alphaVbeta3-negative human A549 cells at 0.1 to 2 uM incubated for 2 hrs followed by 1.25 J/cm'2 light irradiation from red light emitting diode for 24 hrs by MTT assay; type: functional, cell-based; summary of the method: as §2
MCF7 [4] = assay: Cellular uptake in human MCF7 cells overexpressing LHRH receptor at 2 uM after 1.5 hrs by confocal microscopy; type: ADME, cell-based; settings: mcf7, 1.5 h; summary of the method: as §1
[5] = Cellular uptake in LHRH receptor-negative human SKOV3 cells at 2 uM after 1.5 hr by confocal microscopy; settings: sk-ov-3, 1.5 h
MCF7 [6] = assay: Phototoxicity against human MCF7 cells overexpressing LHRH receptor at 0.1 to 2 uM incubated for 2 hrs followed by 1.25 J/cm'2 light irradiation from red light emitting diode for 24 hrs by MTT assay; type: functional, cell-based; summary of the method: as §2
SK-OV-3 = assay: Phototoxicity against LHRH receptor-negative human SKOV3 cells at 0.1 to 2 uM incubated for 2 hrs followed by 1.25 J/cm'2 light irradiation from red light emitting diode for 24 hrs by MTT assay; type: functional, cell-based; summary of the method: as §2
[7] = Cellular uptake in human KB cells overexpressing folate receptor at 2 uM after 1 hr by confocal microscopy; type: ADME, cell-based; settings: 0.5 h, in the assay text read “after 0.5 hr” for “after 1 hr”; summary of the method: as §1
A549 [8] = assay: Cellular uptake in folate receptor-negative human A549 cells at 2 uM after 1 hr by confocal microscopy; type: ADME, cell-based; settings: a549, 0.5 h, in the assay text read “after 0.5 hr” for “after 1 hr”; summary of the method: as §1
KB = assay: Phototoxicity against human KB cells overexpressing folate receptor at 0.1 to 2 uM incubated for 2 hrs followed by 1.25 J/cm'2 light irradiation from red light emitting diode for 24 hrs by MTT assay; type: functional, cell-based; summary of the method: as §2
A549 [9] = assay: Phototoxicity against folate receptor-negative human A549 cells at 0.1 to 2 uM incubated for 2 hrs followed by 1.25 J/cm'2 light irradiation from red light emitting diode for 24 hrs by MTT assay; type: functional, cell-based; summary of the method: as §2
FaDu [10] = assay: Cellular uptake in human FADU cells overexpressing alphaVbeta6 at 2 uM after 1 hr by confocal microscopy; type: ADME, cell-based; summary of the method: as §1
A549 [11] = assay: Cellular uptake in alphaVbeta6-negative human A549 cells at 2 uM after 1 hr by confocal microscopy; type: ADME, cell-based; settings: a549, 1 h; summary of the method: as §1
FaDu [12] = assay: Phototoxicity against human FADU cells overexpressing alphaVbeta6 at 0.1 to 2 uM incubated for 2 hrs followed by 1.25 J/cm'2 light irradiation from red light emitting diode for 24 hrs by MTT assay; type: functional, cell-based; summary of the method: as §2
A549 [13] = assay: Phototoxicity against alphaVbeta6-negative human A549 cells at 0.1 to 2 uM incubated for 2 hrs followed by 1.25 J/cm'2 light irradiation from red light emitting diode for 24 hrs by MTT assay; type: functional, cell-based; summary of the method: as §2
FaDu [14] = assay: Induction of apoptosis in human FADU cells overexpressing alphaVbeta6 assessed as increase in apoptotic cell death incubated for 1 hr prior to 1.25 J/cm'2 light irradiation from red light emitting diode measured after 24 hrs by Annexin V-FITC/propidium iodide staining-based flow cytometry relative to control; type: functional
Summary of the method: (§3)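 Cells seeded 5 × 10^5 per plate and given photodynamic treatment as in the viability assay: conjugate in serum-free medium, then red LED light (613–645 nm) at 1.25 J/cm2. Harvested 24 h later and washed in cold PBS. Stained 15 min at rt with saturating Annexin V-FITC and PI in HEPES binding buffer (10 mM HEPES, 140 mM NaCl, 2.5 mM CaCl2, pH 7.4). Read by flow cytometry against control.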

A549 [15] = assay: Induction of apoptosis in alphaVbeta6-negative human A549 cells assessed as increase in apoptotic cell death incubated for 1 hr prior to 1.25 J/cm'2 light irradiation from red light emitting diode measured after 24 hrs by Annexin V-FITC/propidium iodide staining-based flow cytometry relative to control; type: functional; summary of the method: as §3
FaDu [16] = assay: Induction of apoptosis in human FADU cells overexpressing alphaVbeta6 assessed as decrease in cell density at 1 uM incubated for 1 hr prior to 1.25 J/cm'2 light irradiation from red light emitting diode measured after 24 hrs by DAPI staining-based conventional fluorescence microscopy relative to control; type: functional
FaDu [17] = assay: (§4) Induction of apoptosis in human FADU cells overexpressing alphaVbeta6 assessed as cell rounding at 1 uM incubated for 1 hr prior to 1.25 J/cm'2 light irradiation from red light emitting diode measured after 24 hrs by DAPI staining-based conventional fluorescence microscopy relative to control; type: functional
FaDu [18] = assay: Induction of apoptosis in human FADU cells overexpressing alphaVbeta6 assessed as cellular shrinkage at 1 uM incubated for 1 hr prior to 1.25 J/cm'2 light irradiation from red light emitting diode measured after 24 hrs by DAPI staining-based conventional fluorescence microscopy relative to control; type: functional, cell-based
FaDu [19] = assay: as §4, with “condensation and the fragmentation of nuclear structure” for “cell rounding”; type: functional, cell-based
Summary of the method: (§5)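 A549 and FaDu seeded 5 × 10^5 cells/well, PDT (1 h conjugate, 1.25 J/cm2 red LED, 613–645 nm), 24 h; fixed in 4% paraformaldehyde, stained with 1 µg/mL DAPI 5 min dark at rt, washed ice-cold PBS, nuclear chromatin changes viewed by fluorescence microscopy (×400).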

A549 [20] = assay: Induction of apoptosis in alphaVbeta6-negative human A549 cells assessed as decrease in cell density at 1 uM incubated for 1 hr prior to 1.25 J/cm'2 light irradiation from red light emitting diode measured after 24 hrs by DAPI staining-based conventional fluorescence microscopy relative to control; type: functional
A549 [21] = assay: (§6) Induction of apoptosis in alphaVbeta6-negative human A549 cells assessed as cell rounding at 1 uM incubated for 1 hr prior to 1.25 J/cm'2 light irradiation from red light emitting diode measured after 24 hrs by DAPI staining-based conventional fluorescence microscopy relative to control; type: functional
A549 [22] = assay: Induction of apoptosis in alphaVbeta6-negative human A549 cells assessed as cellular shrinkage at 1 uM incubated for 1 hr prior to 1.25 J/cm'2 light irradiation from red light emitting diode measured after 24 hrs by DAPI staining-based conventional fluorescence microscopy relative to control; type: functional, cell-based
A549 [23] = assay: as §6, with “condensation and the fragmentation of nuclear structure” for “cell rounding”; type: functional, cell-based; summary of the method: as §5
FaDu [24] = assay: Induction of apoptosis in human FADU cells overexpressing alphaVbeta6 assessed as PARP cleavage at 0.1 to 1 uM incubated for 1 hr prior to 1.25 J/cm'2 light irradiation from red light emitting diode measured after 24 hrs by Western blotting analysis relative to control; type: functional, cell-based
Summary of the method: (§7)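 A549 and FaDu seeded 2 × 10^5 cells/well, given PDT (1 h conjugate, 1.25 J/cm2 red LED, 613–645 nm, 35 mW/cm2 at 635 nm peak), then 24 h incubation; lysed, equal protein by SDS–PAGE, PVDF transfer, antibody immunoblot for PARP cleavage, procaspase-3, Bcl-2, Bax.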

A549 [25] = assay: Induction of apoptosis in alphaVbeta6-negative human A549 cells assessed as PARP cleavage at 0.1 to 1 uM incubated for 1 hr prior to 1.25 J/cm'2 light irradiation from red light emitting diode measured after 24 hrs by Western blotting analysis relative to control; type: functional, cell-based; summary of the method: as §7
FaDu [26] = assay: Induction of apoptosis in human FADU cells overexpressing alphaVbeta6 assessed as reduction in Bcl-2 expression at 0.1 to 1 uM incubated for 1 hr prior to 1.25 J/cm'2 light irradiation from red light emitting diode measured after 24 hrs by Western blotting analysis relative to control; type: functional, cell-based; summary of the method: as §7
FaDu [27] = assay: Induction of apoptosis in human FADU cells overexpressing alphaVbeta6 assessed as increase in Bax expression at 0.1 to 1 uM incubated for 1 hr prior to 1.25 J/cm'2 light irradiation from red light emitting diode measured after 24 hrs by Western blotting analysis relative to control; type: functional, cell-based; summary of the method: as §7
FaDu [28] = assay: Induction of apoptosis in human FADU cells overexpressing alphaVbeta6 assessed as decrease in procaspase-3 expression at 0.1 to 1 uM incubated for 1 hr prior to 1.25 J/cm'2 light irradiation from red light emitting diode measured after 24 hrs by Western blotting analysis relative to control

For `C=Cc1c(C)c2cc3nc(c4c5[nH]c(cc6nc(cc1[nH]2)C(C)=C6CC)c(C)c5C(=O)[C@@H]4C(=O)OC)[C@@H](CCC(=O)NCCCC(=O)NCCCC[C@H]1NC(=O)[C@@H](Cc2ccccc2)NC(=O)[C@H](CC(=O)O)NC(=O)CNC(=O)[C@H](CCCNC(=N)N)NC1=O)[C@@H]3C`, the Drug uptake [1] was “Active”, the Drug uptake (A549 [2]) was “Not Active” and the Activity (U-87MG ATCC) was “Active”. For the same compound, the Activity (A549 [3]) was “inactive”.
With `C=Cc1c(C)c2cc3nc(c4c5[nH]c(cc6nc(cc1[nH]2)C(C)=C6CC)c(C)c5C(=O)[C@@H]4C(=O)OC)[C@@H](CCC(=O)NCCCC(=O)OC[C@H](NC(=O)[C@H](Cc1c[nH]c2ccccc12)NC(=O)[C@H](Cc1cnc[nH]1)NC(=O)[C@@H]1CCC(=O)N1)C(=O)N[C@@H](Cc1ccc(O)cc1)C(=O)N[C@H](CC(C)C)C(=O)N[C@@H](CC(C)C)C(=O)N[C@@H](CCCNC(=N)N)C(=O)N1CCC[C@H]1C(=O)NCC)[C@@H]3C` the Drug uptake (MCF7 [4]) was “Active” and the Drug uptake [5] was “Not Active”.
In the case of `C=Cc1c(C)c2cc3nc(c4c5[nH]c(cc6nc(cc1[nH]2)C(C)=C6CC)c(C)c5C(=O)[C@@H]4C(=O)OC)[C@@H](CCC(=O)NCCCC(=O)OC[C@H](NC(=O)[C@@H](Cc1c[nH]c2ccccc12)NC(=O)[C@H](Cc1cnc[nH]1)NC(=O)[C@@H]1CCC(=O)N1)C(=O)N[C@@H](Cc1ccc(O)cc1)C(=O)N[C@H](CC(C)C)C(=O)N[C@@H](CC(C)C)C(=O)N[C@@H](CCCNC(=N)N)C(=O)N1CCC[C@H]1C(=O)NCC)[C@@H]3C`, the Activity (MCF7 [6]) is reported as “Active” and the Activity (SK-OV-3) is reported as “inactive”.
For `C=Cc1c(C)c2cc3nc(c4c5[nH]c(cc6nc(cc1[nH]2)C(C)=C6CC)c(C)c5C(=O)[C@@H]4C(=O)OC)[C@@H](CCC(=O)NCCOCCOCCNC(=O)CCC(NC(=O)c1ccc(NCc2cnc4nc(N)[nH]c(=O)c4n2)cc1)C(=O)O)[C@@H]3C` (some centres not stated), the Drug uptake [7] was “Active”, the Drug uptake (A549 [8]) was “Not Active” and the Activity (KB) was “Active”. For the same compound, the Activity (A549 [9]) was “inactive”.
With `[H][C@]12CSSC[C@]([H])(NC1=O)C(=O)N[C@@H](CCCNC(=N)N)C(=O)NCC(=O)N[C@@H](CC(=O)NCCCNC(=O)CC[C@@H]1c3nc(cc4[nH]c(cc5nc(cc6[nH]c7c(c6C)C(=O)[C@H](C(=O)OC)c37)C(CC)=C5C)c(C=C)c4C)[C@H]1C)C(=O)N[C@@H](CC(C)C)C(=O)N[C@@H](C)C(=O)N[C@@H](CO)C(=O)N[C@@H](CC(C)C)C(=O)N2` (HELM PEPTIDE1{R.G.D.L.A.S.L.C.C}|CHEM1{[C=Cc1c(C)c2cc3nc(c4c5[nH]c(cc6nc(cc1[nH]2)C(C)=C6CC)c(C)c5C(=O)[C@@H]4C(=O)OC)[C@@H](CCC(=O)NCCCN[*:1])[C@@H]3C]}$PEPTIDE1,CHEM1,3:R3-1:R1|PEPTIDE1,PEPTIDE1,8:R3-9:R3|PEPTIDE1,PEPTIDE1,1:R1-9:R2$$$V2.0) the Drug uptake (FaDu [10]) was “Active”, the Drug uptake (A549 [11]) was “Not Active” and the Activity (FaDu [12]) was “Active”. For the same compound, the Activity (A549 [13]) was “inactive”, the Activity (FaDu [14]) was “Dose-dependent effect” and the Activity (FaDu [14]; record 2) was 31.4%. For the same compound, the Activity (A549 [15]) was 19.8%, the Activity (FaDu [16]) was “Active” and the Activity (FaDu [17]) was “Active”. The Activity (FaDu [18]) was “Active”, the Activity (FaDu [19]) was “Active” and the Activity (A549 [20]) was “inactive”. The Activity (A549 [21]) was “inactive”, the Activity (A549 [22]) was “inactive” and the Activity (A549 [23]) was “inactive”. The Activity (FaDu [24]) was “Active”, the Activity (A549 [25]) was “inactive” and the Activity (FaDu [26]) was “Active”. For the same compound, the Activity (FaDu [27]) was “Active” and the Activity (FaDu [28]) was “Active”.
